According to ChEMBL document CHEMBL1137390, “Structure-based design of potent small-molecule inhibitors of anti-apoptotic Bcl-2 proteins” (J Med Chem, 2006):

Tests used:
[1] = target: T1, Apoptosis regulator Bcl-2 (Homo sapiens, UniProt P10415); test: Displacement of FAM-Bid from human Bcl2 by FP assay
How it was run: (§1)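 Competitive fluorescence-polarization binding assay against the recombinant anti-apoptotic protein. Values are reported as Ki ± SD from three to seven independent experiments per compound.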

[2] = target: T1, Apoptosis regulator Bcl-2; test: Binding affinity to human Bcl2 by ELISA
[3] = system: PC-3; test: Induction of apoptosis in human PC3 cell at 20 uM by TUNEL assay; format: functional
How it was run: (§2)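 PC-3 prostate cancer cells were exposed to compound for 4 days, with an untreated control included. Apoptosis was scored by TUNEL using flow cytometry: the BrdU-FITC-positive fraction (M1 marker) is given as the percentage of apoptotic cells.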

[4] = system: PC-3; test: Induction of apoptosis in human PC3 cell at 1.25 uM by TUNEL assay; format: functional; how it was run: as §2
[5] = target: Bcl-2-like protein 1 (Homo sapiens, UniProt Q07817); test: Displacement of FAM-Bak from human Bcl-xL by FP assay; how it was run: as §1
[6] = target: Induced myeloid leukemia cell differentiation protein Mcl-1 (Homo sapiens, UniProt Q07820); test: Displacement of FAM-Bid from human Mcl1 by FP assay
[7] = system: PC-3; test: Induction of apoptosis in human PC3 cell at 5 uM by TUNEL assay; format: functional; how it was run: as §2

T1 sequence (P10415 whole entry): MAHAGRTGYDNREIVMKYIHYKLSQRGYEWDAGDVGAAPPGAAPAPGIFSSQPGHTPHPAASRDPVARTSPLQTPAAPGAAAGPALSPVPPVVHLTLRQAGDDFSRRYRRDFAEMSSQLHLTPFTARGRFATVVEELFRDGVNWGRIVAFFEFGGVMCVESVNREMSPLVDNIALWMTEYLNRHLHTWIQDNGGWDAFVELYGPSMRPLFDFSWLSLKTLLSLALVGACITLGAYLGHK
Sequence of Bcl-2-like protein 1 (Q07817 whole entry): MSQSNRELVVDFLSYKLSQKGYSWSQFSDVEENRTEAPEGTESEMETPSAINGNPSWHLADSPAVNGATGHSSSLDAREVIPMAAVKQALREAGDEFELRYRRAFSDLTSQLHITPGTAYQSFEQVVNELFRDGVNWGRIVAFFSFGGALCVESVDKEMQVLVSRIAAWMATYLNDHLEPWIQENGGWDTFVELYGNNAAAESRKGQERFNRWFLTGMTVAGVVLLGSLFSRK
Sequence of Induced myeloid leukemia cell differentiation protein Mcl-1 (Q07820 whole entry): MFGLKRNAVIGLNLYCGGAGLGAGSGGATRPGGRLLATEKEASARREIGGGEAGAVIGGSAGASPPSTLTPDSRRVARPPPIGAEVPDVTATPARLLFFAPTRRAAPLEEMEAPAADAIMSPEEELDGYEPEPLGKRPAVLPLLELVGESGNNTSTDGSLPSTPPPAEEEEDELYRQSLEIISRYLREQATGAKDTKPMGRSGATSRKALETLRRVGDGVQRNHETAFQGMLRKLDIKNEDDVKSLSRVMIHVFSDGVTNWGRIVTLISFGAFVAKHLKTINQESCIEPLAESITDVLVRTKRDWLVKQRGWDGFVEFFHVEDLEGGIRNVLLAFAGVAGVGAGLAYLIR

SMILES	Ki [1] [nM]	IC50 [2] [nM]	Ki [6] [nM]	also measured
O=C(Nc1ccccc1)c1cc(Cc2ccccc2)c(O)c(O)c1O	8300	7200		
O=C(Nc1ccc(S(=O)(=O)c2ccccc2)cc1)c1cc(Cc2ccccc2)c(O)c(O)c1O	930	1600		
Cc1cc2c(C(C)C)c(O)c(O)c(C=O)c2c(O)c1-c1c(C)cc2c(C(C)C)c(O)c(O)c(C=O)c2c1O [GOSSYPOL]			180	Ki [5]: 480 nM

Now from value to molecule, other results behind:

Ki [1] [nM]	IC50 [2] [nM]	Ki [6] [nM]	SMILES	also measured
24100	53100		CC(C)c1cc(C(=O)Nc2ccccc2)c(O)c(O)c1O	
25000			COc1c(Cc2ccccc2C(C)C)cc(C(=O)Nc2ccc(S(=O)(=O)c3ccccc3C(C)(C)C)cc2)c(OC)c1OC	Activity [3]: 1.2%
290	700	260	CC(C)c1ccccc1Cc1cc(C(=O)Nc2ccc(S(=O)(=O)c3ccccc3C(C)(C)C)cc2)c(O)c(O)c1O	Activity [4]: 11.2%; IC50 [5]: 6580 nM; Ki [5]: 1110 nM; IC50 [6]: 1030 nM; Activity [7]: 89.5%
		12	CC[C@H](C)[C@H](NC(=O)[C@H](CC(N)=O)NC(=O)[C@H](CCCN=C(N)N)NC(=O)[C@@H](NC(=O)[C@@H](NC(=O)[C@H](CC(=O)O)NC(=O)[C@H](CCC(=O)O)NC(=O)[C@@H](N)CCC(N)=O)[C@@H](C)CC)[C@@H](C)CC)C(=O)N[C@@H](C)C(=O)N[C@@H](CCCN=C(N)N)C(=O)N[C@@H](Cc1c[nH]cn1)C(=O)N[C@@H](CC(C)C)C(=O)N[C@@H](C)C(=O)N[C@@H](CCC(N)=O)C(=O)N[C@H](C(=O)NCC(=O)N[C@@H](CC(=O)O)C(=O)N[C@@H](CO)C(=O)N[C@@H](CCSC)C(=O)N[C@@H](CC(=O)O)C(=O)N[C@@H](CCCN=C(N)N)C(=O)O)C(C)C	IC50 [6]: 52 nM
